The source of these data is ChEMBL document CHEMBL2157873, “Development and characterization of endocannabinoid hydrolases FAAH and MAGL inhibitors bearing a benzotriazol-1-yl carboxamide scaffold” (Bioorg Med Chem, 2012).

The species entered for assay [1] is Homo sapiens. As to the kind of experiment: Selectivity ratio of IC50 for human recombinant FAAH to IC50 for human MAGL. The procedure, abridged:
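Selectivity calculated as IC50 for human FAAH divided by IC50 for human MAGL. Both IC50 values from radiometric hydrolysis assays: [3H]-AEA with MBP-fused FAAH and [3H]-2-OG with pure MAGL. Each assay had 30 min inhibitor preincubation. Means of three independent experiments in duplicate.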

Assay [2] addresses T1, Fatty-acid amide hydrolase 1 (Homo sapiens) (UniProt O00519).
T1 sequence (whole entry): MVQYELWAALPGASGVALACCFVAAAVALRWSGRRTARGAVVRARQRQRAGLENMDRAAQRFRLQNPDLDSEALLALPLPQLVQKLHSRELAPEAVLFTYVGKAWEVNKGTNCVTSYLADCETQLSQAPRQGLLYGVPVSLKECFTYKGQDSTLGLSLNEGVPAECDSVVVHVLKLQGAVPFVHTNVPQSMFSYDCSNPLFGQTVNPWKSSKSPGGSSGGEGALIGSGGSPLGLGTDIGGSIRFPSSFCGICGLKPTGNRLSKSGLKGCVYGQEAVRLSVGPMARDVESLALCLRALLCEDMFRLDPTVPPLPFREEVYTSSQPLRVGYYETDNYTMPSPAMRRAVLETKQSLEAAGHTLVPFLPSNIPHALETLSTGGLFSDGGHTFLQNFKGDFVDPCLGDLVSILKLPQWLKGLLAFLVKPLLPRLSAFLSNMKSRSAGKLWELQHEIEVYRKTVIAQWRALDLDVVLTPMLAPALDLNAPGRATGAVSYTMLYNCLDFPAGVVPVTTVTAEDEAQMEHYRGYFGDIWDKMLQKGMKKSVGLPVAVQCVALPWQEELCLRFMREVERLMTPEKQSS
As to the kind of experiment: Inhibition of human recombinant FAAH assessed as [3H]-AEA hydrolysis preincubated for 30 mins […] measured at 10^-5 M after 10 mins by liquid scintillation counting.

In assay [3] the target is T2, Monoglyceride lipase (Homo sapiens, UniProt Q99685).
T2 sequence (Q99685 whole entry): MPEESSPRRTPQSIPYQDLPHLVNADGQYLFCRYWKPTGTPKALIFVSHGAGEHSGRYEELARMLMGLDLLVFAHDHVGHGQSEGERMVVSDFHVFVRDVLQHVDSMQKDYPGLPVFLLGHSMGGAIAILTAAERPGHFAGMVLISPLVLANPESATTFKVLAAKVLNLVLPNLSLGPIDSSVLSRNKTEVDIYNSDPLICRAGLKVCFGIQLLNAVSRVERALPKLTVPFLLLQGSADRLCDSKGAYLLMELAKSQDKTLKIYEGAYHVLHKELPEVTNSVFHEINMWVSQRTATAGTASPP
The assay is described as follows: Inhibition of human MAGL assessed as [3H]-2-OG hydrolysis preincubated for 30 mins before [3H]-2-OG addition measured after 10 mins by liquid scintillation counting. A digest of the protocol:
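[3H]-2-oleoylglycerol then added at 10 µM final. Stopped with methanol-chloroform (1:1), centrifuged 5 min at 700 g, aqueous-phase radioactivity read by liquid scintillation, no-enzyme blank subtracted. Means of three independent experiments in duplicate.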

Assay [4] addresses T3, Fatty-acid amide hydrolase 1 (Homo sapiens, UniProt O00519).
T3 sequence (O00519 whole entry): T1 sequence (whole entry)
As to the kind of experiment: Inhibition of human recombinant FAAH assessed as [3H]-AEA hydrolysis preincubated for 30 mins […] measured after 10 mins by liquid scintillation counting. The procedure, abridged:
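Human FAAH fused to maltose-binding protein, preincubated 30 min at 22 °C with inhibitor at various concentrations (Tris 10 mM, EDTA 1 mM, pH 8.0, inhibitor in DMSO). [3H]-anandamide (50,000 dpm) added, 10 min at 37 °C. Stopped with cold methanol/chloroform (1:1), aqueous-phase radioactivity by scintillation, blank subtracted, percent of control fitted as dose-response. Three independent experiments in duplicate.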

Structures are written as SMILES.

In general, inhibition refers to the change of the read-out against control, counted positive when it falls. For orientation: IC50 means the concentration needed to halve the response being measured.

Take `O=C(c1cc(N2CCN(C(=O)n3nnc4ccccc43)CC2)ccc1[N+](=O)[O-])N1CCOCC1`: the Ratio IC50 in assay [1] is above 100. For the same molecule, the inhibition in assay [2] is 40%. For the same molecule, the IC50 in assay [3] was found to be 162 nM.

On to `O=C(NC1CCCCC1)c1cc(N2CCN(C(=O)n3nnc4ccccc43)CC2)ccc1[N+](=O)[O-]`, for which the Ratio IC50 in assay [1] amounted to 12. Also, the values for the IC50 in assay [4] and in assay [3] were 490 nM and 41 nM, respectively.

For `O=C(c1cc(N2CCN(C(=O)n3nnc4ccccc43)CC2)ccc1[N+](=O)[O-])N1CCCCC1`, the Ratio IC50 in assay [1] was determined as 60. Moreover, the values for the IC50 in assay [4] and in assay [3] were 2290 nM and 38 nM, respectively.

In the case of `O=C(NCCc1ccc(O)c(O)c1)n1nnc2ccccc21`, in assay [3], the 50% inhibitory concentration (IC50) was found to be 10500 nM.

`CN1CCN(C(=O)c2cc(N3CCN(C(=O)n4nnc5ccccc54)CC3)ccc2[N+](=O)[O-])CC1`: in assay [1], the Ratio IC50 is above 100. For the same molecule, the inhibition in assay [2] worked out at 40%. For the same molecule, the IC50 in assay [3] stood at 141 nM.

Consider `O=C(N1CCN(Cc2cccc(Cl)c2)CC1)n1nnc2ccccc21`, for which, in assay [1], the Ratio IC50 was 4.5. The values for the 50% inhibitory concentration (IC50) in assay [4] and in assay [3] were 9 nM and 2 nM, respectively.

Take `O=C(N1CCN(Cc2cccc(-c3ccccc3)c2)CC1)n1nnc2ccccc21`: the Ratio IC50 in assay [1] was 0.4. The figures for the half-inhibitory concentration (IC50) in assay [4] and in assay [3] were 9 nM and 23 nM, respectively.

Consider `O=C(N1CCN(c2ccc([N+](=O)[O-])cc2)CC1)n1nnc2ccccc21`, for which the Ratio IC50 in assay [1] worked out at 1.7. In addition, the IC50 in assay [4] was 34 nM; in assay [3], 20 nM.

For `O=C(N1CCN(Cc2ccc(F)cc2)CC1)n1nnc2ccccc21`, the Ratio IC50 in assay [1] turned out to be 1.5. The values for the 50% inhibitory concentration (IC50) in assay [4] and in assay [3] were 15 nM and 10 nM, respectively.

For the molecule `Cc1ccccc1N1CCN(C(=O)n2nnc3ccccc32)CC1`, the Ratio IC50 in assay [1] turned out to be 0.04. The IC50 in assay [4] came to 3 nM; in assay [3] it was 71 nM.

Consider `O=C(N1CCN(Cc2ccc([N+](=O)[O-])cc2)CC1)n1nnc2ccccc21`, for which the Ratio IC50 in assay [1] is 7.6. Besides, the IC50 in assay [4] came to 89 nM; in assay [3] it was 12 nM.

As for `O=C(c1cccc(CN2CCN(C(=O)n3nnc4ccccc43)CC2)c1)N1CCCCC1`, the Ratio IC50 in assay [1] was 1.6. The figures for the concentration for half-maximal inhibition (IC50) in assay [4] and in assay [3] were 58 nM and 36 nM, respectively.

Regarding `O=C(Nc1ccccc1)c1cccc(CN2CCN(C(=O)n3nnc4ccccc43)CC2)c1`, the Ratio IC50 in assay [1] was determined as 4.8. The results for the 50% inhibitory concentration (IC50) in assay [4] and in assay [3] were 35 nM and 7 nM, respectively.

Take `O=C(N1CCN(C/C=C/c2ccccc2)CC1)n1nnc2ccccc21`: the Ratio IC50 in assay [1] came out at 0.8. The IC50 in assay [4] was 28 nM; in assay [3] it was 33 nM.

For `O=C(N1CCN(c2ccccc2[N+](=O)[O-])CC1)n1nnc2ccccc21`, the Ratio IC50 in assay [1] was 0.08. For the same molecule, the IC50 was 19 nM in assay [4] and 224 nM in assay [3].

In the case of `O=C(O)c1cccc(CN2CCN(C(=O)n3nnc4ccccc43)CC2)c1`, the Ratio IC50 in assay [1] is 41. In addition, the half-maximal inhibitory concentration (IC50) in assay [4] turned out to be 27500 nM; in assay [3] it was 676 nM.

On to `O=C(N1CCN(Cc2cccc([N+](=O)[O-])c2)CC1)n1nnc2ccccc21`, for which, in assay [1], the Ratio IC50 was 5.4. Besides, the results for the half-maximal inhibitory concentration (IC50) in assay [4] and in assay [3] were 43 nM and 8 nM, respectively.

As for `CN(C)C(=O)c1cc(N2CCN(C(=O)n3nnc4ccccc43)CC2)ccc1[N+](=O)[O-]`, the Ratio IC50 in assay [1] turned out to be 79. The figures for the IC50 in assay [4] and in assay [3] were 5010 nM and 63 nM, respectively.

Take `O=C(N1CCN(Cc2ccccc2)CC1)n1nnc2ccccc21`: in assay [1], the Ratio IC50 stood at 2.4. Moreover, the half-inhibitory concentration (IC50) is 19 nM in assay [4] and 8 nM in assay [3].

As to `O=C(N1CCC(Cc2ccccc2)CC1)n1nnc2ccccc21`, the Ratio IC50 in assay [1] was found to be 0.7. The IC50 in assay [4] turned out to be 2 nM; in assay [3], 3 nM.

For `CC(C)NC(=O)c1ccc(N2CCN(C(=O)n3nnc4ccccc43)CC2)c([N+](=O)[O-])c1`, the Ratio IC50 in assay [1] was determined as 0.43. The IC50 in assay [4] was 158 nM; in assay [3], 372 nM.

Consider `O=C(N1CCN(Cc2ccc3ccccc3c2)CC1)n1nnc2ccccc21`, for which the Ratio IC50 in assay [1] stood at 1.3. Moreover, the IC50 amounted to 12 nM in assay [4] and 9 nM in assay [3].

Regarding `O=C(N1CCN(Cc2ccc(Br)cc2)CC1)n1nnc2ccccc21`, in assay [1], the Ratio IC50 was 2.5. Also, the figures for the half-inhibitory concentration (IC50) in assay [4] and in assay [3] were 22 nM and 9 nM, respectively.

Consider `COc1ccc(N2CCN(C(=O)n3nnc4ccccc43)CC2)cc1`, for which the Ratio IC50 in assay [1] amounted to 0.47. Besides, the results for the IC50 in assay [4] and in assay [3] were 15 nM and 32 nM, respectively.

`O=C(N1CCN(Cc2ccc(Cl)cc2)CC1)n1nnc2ccccc21`: the Ratio IC50 in assay [1] was found to be 1.5. For the same molecule, the IC50 stood at 17 nM in assay [4] and 11 nM in assay [3].

`CN(C)C(=O)c1cccc(CN2CCN(C(=O)n3nnc4ccccc43)CC2)c1`: in assay [1], the Ratio IC50 stood at 2.7. The IC50 was found to be 275 nM in assay [4] and 102 nM in assay [3].

In the case of `O=C(Nc1ccccc1)c1cc(N2CCN(C(=O)n3nnc4ccccc43)CC2)ccc1[N+](=O)[O-]`, the Ratio IC50 in assay [1] was determined as 19. Moreover, the IC50 in assay [4] amounted to 363 nM; in assay [3], 19 nM.

On to `O=C(c1ccc(N2CCN(C(=O)n3nnc4ccccc43)CC2)c([N+](=O)[O-])c1)N1CCOCC1`, for which the Ratio IC50 in assay [1] came to 2. The results for the IC50 in assay [4] and in assay [3] were 1950 nM and 955 nM, respectively.

Consider `O=C(NC1CCCCC1)c1cccc(CN2CCN(C(=O)n3nnc4ccccc43)CC2)c1`, for which the Ratio IC50 in assay [1] was determined as 3.4. Moreover, the values for the concentration for half-maximal inhibition (IC50) in assay [4] and in assay [3] were 44 nM and 13 nM, respectively.

As for `CC(C)NC(=O)c1cc(N2CCN(C(=O)n3nnc4ccccc43)CC2)ccc1[N+](=O)[O-]`, the Ratio IC50 in assay [1] worked out at 8.9. In addition, the values for the IC50 in assay [4] and in assay [3] were 2090 nM and 234 nM, respectively.

As for `O=C(N1CCN(c2ccccc2F)CC1)n1nnc2ccccc21`, the Ratio IC50 in assay [1] turned out to be 0.44. For the same molecule, the concentration for half-maximal inhibition (IC50) in assay [4] amounted to 13 nM; in assay [3], 30 nM.

For `O=C(N1CCN(Cc2ccc(-c3ccccc3)cc2)CC1)n1nnc2ccccc21`, the Ratio IC50 in assay [1] came to 0.3. The figures for the IC50 in assay [4] and in assay [3] were 18 nM and 62 nM, respectively.

As to `O=C(N1CCN(c2ccccc2)CC1)n1nnc2ccccc21`, in assay [1], the Ratio IC50 worked out at 0.5. Moreover, the IC50 in assay [4] is 11 nM; in assay [3], 21 nM.

For `O=C(N1CCN(Cc2ccccc2-c2ccccc2)CC1)n1nnc2ccccc21`, the Ratio IC50 in assay [1] came to 1. In addition, the 50% inhibitory concentration (IC50) was 32 nM in assay [4] and 33 nM in assay [3].

In the case of `CN1CCN(C(=O)c2cccc(CN3CCN(C(=O)n4nnc5ccccc54)CC3)c2)CC1`, the Ratio IC50 in assay [1] was 4.3. Besides, the half-inhibitory concentration (IC50) in assay [4] is 1380 nM; in assay [3] it was 324 nM.

Turning to `O=C(N1CCN(Cc2cccc3ccccc23)CC1)n1nnc2ccccc21`, the Ratio IC50 in assay [1] is 4. The IC50 in assay [4] is 13 nM; in assay [3], 3 nM.
